Converted amounts (≈) assume the structure as drawn.
Key:
Type in all cases: functional
[1] = test system: Staphylococcus epidermidis; assay: Antibacterial activity against penicillin-resistant Staphylococcus epidermidis clinical isolate by broth microdilution method
Outline: (§1)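 Broth microdilution per NCCL recommendation, read as minimal inhibitory concentration, run alongside azithromycin and clarithromycin references. Strains: S. pneumoniae B1 (erythromycin-resistant, ermB), A22072 (erythromycin-resistant, mefA), AB11 (erythromycin-resistant, erm and mef); S. aureus ATCC29213 ([…]); S. epidermidis clinical isolate (penicillin-resistant, not characterized).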

Escherichia coli = assay: Antibacterial activity against penicillin-susceptible Escherichia coli ATCC 25922 by broth microdilution method
Outline: (§2)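 MICs were determined in vitro by broth microdilution following the NCCL-recommended method. Azithromycin and clarithromycin were run alongside as reference antibiotics on the same strain panel.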

Staphylococcus aureus [2] = assay: Antibacterial activity against […] Staphylococcus aureus ATCC 29213 by broth microdilution method; outline: as §1
Streptococcus pneumoniae [3] = assay: Potency index, ratio of azithromycin MIC to test compound MIC for erythromycin-resistant Streptococcus pneumoniae B1 expressing ermB gene
Staphylococcus aureus [4] = assay: Antibacterial activity against erythromycin-susceptible Staphylococcus aureus ATCC 25923 by broth microdilution method; outline: as §2
Streptococcus pyogenes [5] = assay: Antibacterial activity against erythromycin-susceptible Streptococcus pyogenes clinical isolate by broth microdilution method; outline: as §2
Bacillus subtilis [6] = assay: Antibacterial activity against erythromycin/penicillin-susceptible Bacillus subtilis ATCC 9372 by broth microdilution method; outline: as §2
Pseudomonas aeruginosa = assay: Antibacterial activity against penicillin-susceptible Pseudomonas aeruginosa ATCC 27853 by broth microdilution method; outline: as §2
Streptococcus pyogenes [7] = assay: Potency index, ratio of clarithromycin MIC to test compound MIC for erythromycin-resistant Streptococcus pyogenes R1 clinical isolate
Streptococcus pneumoniae [8] = assay: Antibacterial activity against erythromycin-resistant Streptococcus pneumoniae B1 expressing ermB gene by broth microdilution method; outline: as §1
Streptococcus pyogenes [9] = assay: Potency index, ratio of azithromycin MIC to test compound MIC for erythromycin-resistant Streptococcus pyogenes R1 clinical isolate
Streptococcus pyogenes [10] = assay: Antibacterial activity against erythromycin-resistant Streptococcus pyogenes R1 clinical isolate by broth microdilution method
Streptococcus pneumoniae [11] = assay: Antibacterial activity against erythromycin-resistant Streptococcus pneumoniae A22072 expressing mefA gene by broth microdilution method; outline: as §1
Streptococcus pneumoniae [12] = assay: Antibacterial activity against erythromycin-resistant Streptococcus pneumoniae AB11 expressing ermB/mefA genes by broth microdilution method; outline: as §1
Streptococcus pneumoniae [13] = assay: Potency index, ratio of clarithromycin MIC to test compound MIC for erythromycin-resistant Streptococcus pneumoniae B1 expressing ermB gene
Streptococcus pneumoniae [14] = assay: Potency index, ratio of azithromycin MIC to test compound MIC for erythromycin-resistant Streptococcus pneumoniae A22072 expressing mefA gene
Streptococcus pneumoniae [15] = assay: Potency index, ratio of azithromycin MIC to test compound MIC for erythromycin-resistant Streptococcus pneumoniae AB11 expressing ermB/mefA genes
Streptococcus pneumoniae [16] = assay: Potency index, ratio of clarithromycin MIC to test compound MIC for erythromycin-resistant Streptococcus pneumoniae A22072 expressing mefA gene
Streptococcus pneumoniae [17] = assay: Potency index, ratio of clarithromycin MIC to test compound MIC for erythromycin-resistant Streptococcus pneumoniae AB11 expressing ermB/mefA genes
[18] = test system: Staphylococcus epidermidis; assay: Potency index, ratio of azithromycin MIC to test compound MIC for penicillin-resistant Staphylococcus epidermidis clinical isolate
Bacillus subtilis [19] = assay: Potency index, ratio of azithromycin MIC to test compound MIC for erythromycin/penicillin-susceptible Bacillus subtilis ATCC 9372

Row | Structure (SMILES) | MIC [1] | MIC (Escherichia coli) | MIC (Staphylococcus aureus [2]) | Ratio (Streptococcus pneumoniae [3]) | MIC (Staphylococcus aureus [4]) | MIC (Streptococcus pyogenes [5]) | MIC (Bacillus subtilis [6]) | MIC (Pseudomonas aeruginosa) | Ratio (Streptococcus pyogenes [7]) | MIC (Streptococcus pneumoniae [8]) | Ratio (Streptococcus pyogenes [9]) | MIC (Streptococcus pyogenes [10]) | MIC (Streptococcus pneumoniae [11]) | MIC (Streptococcus pneumoniae [12]) | Ratio (Streptococcus pneumoniae [13]) | Ratio (Streptococcus pneumoniae [14]) | Ratio (Streptococcus pneumoniae [15]) | Ratio (Streptococcus pneumoniae [16]) | Ratio (Streptococcus pneumoniae [17]) | further results
1 | CC[C@H]1OC(=O)[C@H](C)[C@@H](OC(=O)Nc2ccccc2)[C@H](C)[C@@H](O[C@@H]2O[C@H](C)C[C@H](N(C)C)[C@H]2O)[C@](C)(O)C[C@@H](C)CN(C)[C@H](C)[C@H]2OC(=O)O[C@@]21C | 4 µg/mL (≈ 5.44 µM) | 128 µg/mL (≈ 174 µM) | 128 µg/mL (≈ 174 µM) | 16 | 2 µg/mL (≈ 2.72 µM) | 0.25 µg/mL (≈ 0.34 µM) | 4 µg/mL (≈ 5.44 µM) | 128 µg/mL (≈ 174 µM) | 32 | 16 µg/mL (≈ 21.7 µM) | 32 | 8 µg/mL (≈ 10.9 µM) | 16 µg/mL (≈ 21.7 µM) | 16 µg/mL (≈ 21.7 µM) | 16 |  |  |  |  | 
2 | CC[C@H]1OC(=O)[C@H](C)[C@@H](OC(=O)Nc2cccc(C)c2)[C@H](C)[C@@H](O[C@@H]2O[C@H](C)C[C@H](N(C)C)[C@H]2O)[C@](C)(O)C[C@@H](C)CN(C)[C@H](C)[C@@H](OC(=O)NCc2ccccc2Cl)[C@]1(C)O | 0.25 µg/mL (≈ 0.28 µM) | 64 µg/mL (≈ 71.8 µM) | 64 µg/mL (≈ 71.8 µM) | 8 - 256 | 2 µg/mL (≈ 2.24 µM) | 0.03 µg/mL (≈ 0.0336 µM) | 4 µg/mL (≈ 4.49 µM) | 64 µg/mL (≈ 71.8 µM) |  | 8 µg/mL (≈ 8.97 µM) |  | 32 µg/mL (≈ 35.9 µM) | 0.5 µg/mL (≈ 0.561 µM) | 4 µg/mL (≈ 4.49 µM) | 8 - 256 | 8 | 8 - 256 | 8 - 256 | 8 - 256 | 
3 | CC[C@H]1OC(=O)[C@H](C)[C@@H](OC(=O)Nc2ccccc2C)[C@H](C)[C@@H](O[C@@H]2O[C@H](C)C[C@H](N(C)C)[C@H]2O)[C@](C)(O)C[C@@H](C)CN(C)[C@H](C)[C@@H](OC(=O)NCc2ccccc2)[C@]1(C)O | 0.25 µg/mL (≈ 0.292 µM) | 64 µg/mL (≈ 74.7 µM) | 32 µg/mL (≈ 37.3 µM) | 8 - 256 | 1 µg/mL (≈ 1.17 µM) | 0.03 µg/mL (≈ 0.035 µM) | 2 µg/mL (≈ 2.33 µM) | 64 µg/mL (≈ 74.7 µM) |  | 32 µg/mL (≈ 37.3 µM) |  | 128 µg/mL (≈ 149 µM) | 0.25 µg/mL (≈ 0.292 µM) | 2 µg/mL (≈ 2.33 µM) | 8 - 256 | 16 | 8 - 256 | 8 - 256 | 8 - 256 | 
4 | CCCCCCNC(=O)O[C@@H]1[C@@H](C)N(C)C[C@H](C)C[C@@](C)(O)[C@H](O[C@@H]2O[C@H](C)C[C@H](N(C)C)[C@H]2O)[C@@H](C)[C@H](OC(=O)Nc2ccc(OC)cc2)[C@@H](C)C(=O)O[C@H](CC)[C@@]1(C)O | 0.125 µg/mL (≈ 0.144 µM) | 128 µg/mL (≈ 148 µM) | 128 µg/mL (≈ 148 µM) | 256 | 8 µg/mL (≈ 9.23 µM) | 1 µg/mL (≈ 1.15 µM) | 0.5 µg/mL (≈ 0.577 µM) | 128 µg/mL (≈ 148 µM) |  | 1 µg/mL (≈ 1.15 µM) |  | 32 µg/mL (≈ 36.9 µM) | 8 µg/mL (≈ 9.23 µM) | 1 µg/mL (≈ 1.15 µM) | 256 | 8 - 256 | 256 | 8 - 256 | 128 | Ratio [18]: 2; Ratio (Bacillus subtilis [19]): 2
5 | CCCCCCNC(=O)O[C@H]1[C@H](C)[C@@H](O[C@@H]2O[C@H](C)C[C@H](N(C)C)[C@H]2OC(C)=O)[C@](C)(O)C[C@@H](C)CN(C)[C@H](C)[C@H]2OC(=O)O[C@]2(C)[C@@H](CC)OC(=O)[C@@H]1C | 16 µg/mL (≈ 20.4 µM) | 128 µg/mL (≈ 163 µM) | 32 µg/mL (≈ 40.7 µM) |  | 16 µg/mL (≈ 20.4 µM) | 4 µg/mL (≈ 5.09 µM) | 8 µg/mL (≈ 10.2 µM) | 128 µg/mL (≈ 163 µM) | 8 | 64 µg/mL (≈ 81.4 µM) | 8 | 32 µg/mL (≈ 40.7 µM) | 64 µg/mL (≈ 81.4 µM) | 16 µg/mL (≈ 20.4 µM) |  |  |  |  |  | 

— ChEMBL document CHEMBL3994579, “Synthesis and antibacterial activity of novel 3-O-descladinosylazithromycin derivatives” (2017)
